Data: ChEMBL document CHEMBL1121573, “2-(Aminomethyl)phenols, a new class of saluretic agents. 1. Effects of nuclear substitution” (J Med Chem, 1980)
“And” between values parts separate entries of the source, which are not always exact repeats. Identical values can stand only once. Values belong to the compound of their own block, whether it stands above or below them.

Tests used:
Rattus norvegicus [1] = assay: Oral diuretic activity was evaluated by measuring Na+ excretion in Rat at 9 mg/kg after […] (0-5 hr); assay type: ADME, organism-based, Urine; design: dose 9 mg/kg; settings: in vivo, ip
In short: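 Female Charles-River rats (150–170 g) were kept overnight on a sugar diet with water ad libitum. Compound was dissolved in DMF, then diluted with water containing Tween 80 (3 drops/100 mL) to a final 4% DMF, and given po in 5.0 mL. Rats were housed three per metabolism cage. Urine from 0–5 h was analysed for Na+, K+ and Cl−, with concurrent placebo controls. Values are mequiv × 100 per cage, geometric mean of three cages per dose.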

Canis familiaris [2] = assay: Oral diuretic activity was evaluated by measuring Na+ excretion in dog at 0.3 mg/kg after ip administration (0-6 hr); assay type: ADME, organism-based, Canis lupus familiaris, Urine; design: dose 0.3 mg/kg, route intraperitoneal; settings: in vivo
In short: (§1)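 Spontaneous urine was pooled with bladder urine collected by catheterization at 6 h. Volume was measured and Na+, K+ and Cl− were determined by standard methods. Values are geometric means.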

Canis familiaris [3] = assay: Oral diuretic activity was evaluated by measuring Na+ excretion in dog at 10 mg/kg after ip administration (0-6 hr); assay type: ADME, organism-based, Canis lupus familiaris, Urine; design: dose 10 mg/kg, route intraperitoneal; settings: in vivo; in short: as §1
Canis familiaris [4] = assay: Oral diuretic activity was evaluated by measuring Na+ excretion in dog at 1 mg/kg after ip administration (0-6 hr); assay type: ADME, organism-based, Canis lupus familiaris, Urine; design: dose 1 mg/kg, route intraperitoneal; settings: in vivo; in short: as §1
Canis familiaris [5] = assay: Oral diuretic activity was evaluated by measuring K+ excretion in dog at 5 mg/kg after ip administration (0-6 hr); assay type: ADME, organism-based, Canis lupus familiaris, Urine; design: dose 5 mg/kg, route intraperitoneal; settings: in vivo; in short: as §1
Canis familiaris [6] = assay: Oral diuretic activity was evaluated by measuring Na+ excretion in dog at 5 mg/kg after ip administration (0-6 hr); assay type: ADME, organism-based, Canis lupus familiaris, Urine; design: dose 5 mg/kg, route intraperitoneal; settings: in vivo; in short: as §1
Canis familiaris [7] = assay: Salidiuretic activity in dog following i.v. dosing at 5 mg/kg; assay type: functional, Canis lupus familiaris, Urine; design: unit not given beside the values; settings: route intravenous
In short: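 Conditioned female mongrel dogs, postabsorptive, got a 500 mL oral water load 1 h before pentobarbital anesthesia (30 mg/kg iv). After replicate 15-min control collections, compound was given as an iv stat injection.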

Rattus norvegicus [8] = assay: Oral diuretic activity was evaluated by measuring K+ excretion in Rat at 3 mg/kg […] (0-5 hr); assay type: ADME, organism-based, Urine; design: dose 3 mg/kg
In short: (§2)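 Female Charles-River rats (150–170 g) were kept overnight on a sugar diet with water ad libitum. Test substance was dissolved in DMF and diluted with water containing Tween 80 to a final 4% DMF vehicle, then given po in 5.0 mL. Rats were housed three per metabolism cage, and 0–5 h urine was assayed for Na⁺, K⁺ and Cl⁻ alongside concurrent placebo groups. Values are mequiv × 100 per cage, geometric means of three cages per dose.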

Rattus norvegicus [9] = assay: Oral diuretic activity was evaluated by measuring K+ excretion in Rat at 81 mg/kg after […] (0-5 hr); assay type: ADME, organism-based, Urine; design: dose 81 mg/kg; in short: as §2
Rattus norvegicus [10] = assay: Oral diuretic activity was evaluated by measuring K+ excretion in Rat at 9 mg/kg […] (0-5 hr); assay type: ADME, organism-based, Urine; design: dose 9 mg/kg; in short: as §2
Canis familiaris [11] = assay: Oral diuretic activity was evaluated by measuring K+ excretion in dog at 0.3 mg/kg after […] (0-6 hr); assay type: ADME, organism-based, Canis lupus familiaris, Urine; design: dose 0.3 mg/kg, route intraperitoneal; settings: in vivo
Canis familiaris [12] = assay: Oral diuretic activity was evaluated by measuring K+ excretion in dog at 10 mg/kg after ip administration (0-6 hr); assay type: ADME, organism-based, Canis lupus familiaris, Urine; design: dose 10 mg/kg, route intraperitoneal; settings: in vivo; in short: as §1
Canis familiaris [13] = assay: Oral diuretic activity was evaluated by measuring K+ excretion in dog at 1 mg/kg after ip administration (0-6 hr); assay type: ADME, organism-based, Canis lupus familiaris, Urine; design: dose 1 mg/kg, route intraperitoneal; settings: in vivo; in short: as §1
Rattus norvegicus [14] = assay: Evaluated for salidiuretic activity measured as sodium ion excretion in Rat, administered orally at a dose of 50 mg/kg; assay type: functional, Urine; design: unit not given beside the values; settings: route oral
In short: (§3)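 Female Charles-River rats (150–170 g), overnight on sugar diet with water ad libitum. Compound dissolved in DMF, diluted with water containing Tween 80 (final 4% DMF), given po in 5.0 mL; concurrent vehicle placebo. Three rats per metabolism cage; 0–5 h urine analysed for Na+, K+, Cl-. Values: mequiv × 100 per cage, geometric means of three cages per dose; scored 0–6 by Na+.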

[15] = Compound administered orally at a dose of 5 mg/kg was evaluated for salidiuretic activity measured as sodium ion excretion in Rat; assay type: organism-based; design: dose 5 mg/kg; settings: Urine; in short: as §3
Rattus norvegicus [16] = assay: Compound administered orally at a dose of 81 mg/kg was evaluated for salidiuretic activity measured as sodium ion excretion in Rat; assay type: ADME, organism-based, Urine; design: dose 81 mg/kg, route oral; unit not given beside the values; settings: in vivo, po; in short: as §3
Canis familiaris [17] = assay: Oral diuretic activity was evaluated by measuring Cl- excretion in dog at 5 mg/kg after […] (0-6 hr); assay type: ADME, organism-based, Canis lupus familiaris, Urine; design: dose 5 mg/kg, route intraperitoneal; settings: in vivo
Rattus norvegicus [18] = assay: Oral diuretic activity was evaluated by measuring K+ excretion in Rat at 27 mg/kg […] (0-5 hr); assay type: ADME, organism-based, Urine; design: dose 27 mg/kg; in short: as §2
[19] = Evaluated for salidiuretic activity measured as sodium ion excretion in Rat, administered orally at a dose of 16.5 mg/kg; assay type: organism-based; design: dose 16.5 mg/kg; settings: Urine; in short: as §3
Rattus norvegicus [20] = assay: Oral diuretic activity was evaluated by measuring Cl- excretion in Rat at 27 mg/kg […] (0-5 hr); assay type: ADME, organism-based, Urine; design: dose 27 mg/kg; settings: in vivo
Rattus norvegicus [21] = assay: Oral diuretic activity was evaluated by measuring Cl- excretion in Rat at 3 mg/kg […] (0-5 hr); assay type: ADME, organism-based, Urine; design: dose 3 mg/kg, route intraperitoneal; settings: in vivo
Canis familiaris [22] = assay: Oral diuretic activity was evaluated by measuring Cl- excretion in dog at 0.3 mg/kg after […] (0-6 hr); assay type: ADME, organism-based, Canis lupus familiaris, Urine; design: dose 0.3 mg/kg, route intraperitoneal; settings: in vivo
Canis familiaris [23] = assay: Oral diuretic activity was evaluated by measuring Cl- excretion in dog at 10 mg/kg after […] (0-6 hr); assay type: ADME, organism-based, Canis lupus familiaris, Urine; design: dose 10 mg/kg, route intraperitoneal; settings: in vivo
Canis familiaris [24] = assay: Oral diuretic activity was evaluated by measuring Cl- excretion in dog at 1 mg/kg after […] (0-6 hr); assay type: ADME, organism-based, Canis lupus familiaris, Urine; design: dose 1 mg/kg, route intraperitoneal; settings: in vivo
Rattus norvegicus [25] = species: Rattus norvegicus; assay: Time taken for the decrease in arterial pressure was measured; assay type: functional, Artery
Rattus norvegicus [26] = assay: Maximum fall in mean arterial blood pressure was measured in SH rats when compound was administered at 10 mg/kg perorally; assay type: functional; settings: route oral
Rattus norvegicus [27] = assay: Maximum fall in mean arterial blood pressure was measured in SH rats when compound was administered at 20 mg/kg perorally; assay type: functional; settings: route oral
Rattus norvegicus [28] = assay: Maximum fall in mean arterial blood pressure was measured in SH rats when compound was administered at 40 mg/kg perorally; assay type: functional; settings: route oral
Canis familiaris [29] = assay: Compound administered intravenously at a dose of 5 mg/kg was evaluated for salidiuretic activity measured as sodium ion excretion in Dog; Value ranges from 600- 799; assay type: ADME, organism-based, Canis lupus familiaris, Urine; design: dose 5 mg/kg, route intravenous; settings: in vivo, iv
In short: (§4)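 Conditioned female mongrel dogs, postabsorptive, water-loaded (500 mL po) 1 h before sodium pentobarbital anesthesia (30 mg/kg iv). Bladder catheter; creatinine 4 g sc; phosphate–mannitol buffer pH 7.4 infused (3.0 mL/min) throughout. […] Urine Na+ measured; response scored 0–6.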

Canis familiaris [30] = assay: Compound administered intravenously was evaluated for salidiuretic activity measured as sodium ion excretion in Dog; Value ranges from 600-799; assay type: ADME, organism-based, Canis lupus familiaris, Urine; settings: in vivo, iv; in short: as §4

Diuretic activity (Rattus norvegicus [1]): 1.12 | Diuretic activity (Canis familiaris [2]): 5.4 | Diuretic activity (Canis familiaris [3]): 19.6 | Diuretic activity (Canis familiaris [4]): 16.4 | Diuretic activity (Canis familiaris [5]): 7.4 | Diuretic activity (Canis familiaris [6]): 18.8 | Diuretic activity (Rattus norvegicus [8]): 0.34 | Diuretic activity (Rattus norvegicus [9]): 0.37 | Diuretic activity (Rattus norvegicus [10]): 0.38 | Diuretic activity (Canis familiaris [11]): 1.98 | Diuretic activity (Canis familiaris [12]): 7.1 | Diuretic activity (Canis familiaris [13]): 4.8 | Diuretic activity (Rattus norvegicus [16]): 2.4 | Diuretic activity (Canis familiaris [17]): 26.3 | Diuretic activity (Rattus norvegicus [18]): 0.34 | Diuretic activity (Rattus norvegicus [20]): 1.56 | Diuretic activity (Rattus norvegicus [21]): 1.54 | Diuretic activity (Canis familiaris [22]): 8.57 | Diuretic activity (Canis familiaris [23]): 22.9 | Diuretic activity (Canis familiaris [24]): 22
SMILES: NS(=O)(=O)c1cc2c(cc1Cl)NCNS2(=O)=O [HYDROCHLOROTHIAZIDE]
Diuretic activity (Canis familiaris [7]): 250 | Diuretic activity (Rattus norvegicus [14]): 1.8 | Diuretic activity [15]: 0.4 | Diuretic activity [19]: 0.6 | Duration (Rattus norvegicus [25]): >8 h and 12 h | MAP (Rattus norvegicus [26]): 14 mmHg | MAP (Rattus norvegicus [27]): 25 mmHg | MAP (Rattus norvegicus [28]): 26 mmHg

Diuretic activity (Rattus norvegicus [16]): 2.4 | Diuretic activity (Canis familiaris [29]): 600
SMILES: CCCc1cc(I)c(O)c(CN)c1.Cl
Diuretic activity (Rattus norvegicus [14]): 1.8 | Diuretic activity [15]: 0.4 | Diuretic activity [19]: 0.6

Diuretic activity (Canis familiaris [30]): 600
SMILES: Cc1c(C)c(Cl)c(C)c(CN)c1O.Cl
